Compounds with a hit are over-represented: about 1.6% of the library has one in this group of screens.
HNF4A DNA FP: change in binding of human HNF4A to DNA, primary screen, biochemical, fluorescence polarization, FITC-DNA; Hepatocyte nuclear factor 4-alpha (Homo sapiens), P41235; 1 h; activity change, % at 10 µM; 360,000 tested, 0.3% active; AID 1224865, 2016; in the data active = activity change above about 30%, passing the limit was not always enough
CSN inh: inhibitors of CSN-mediated cullin deneddylation, primary screen, biochemical, fluorescence polarization, uHTS; inhibition, % at 12.5 µM; Purified CSN, SCF-Nedd8-OG deneddylation; 360,000 tested, 0.38% active;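 active = pattern-corrected inhibition above about 35%, with an unprinted fluorescence ratio check between 0.5 and 1.5, limit read from the data, passing the limit was not always enough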;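 also: 0% = enzyme with substrate and 100% = substrate without enzyme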
Target sequence (Q92905 whole entry, looked up, one chain of several): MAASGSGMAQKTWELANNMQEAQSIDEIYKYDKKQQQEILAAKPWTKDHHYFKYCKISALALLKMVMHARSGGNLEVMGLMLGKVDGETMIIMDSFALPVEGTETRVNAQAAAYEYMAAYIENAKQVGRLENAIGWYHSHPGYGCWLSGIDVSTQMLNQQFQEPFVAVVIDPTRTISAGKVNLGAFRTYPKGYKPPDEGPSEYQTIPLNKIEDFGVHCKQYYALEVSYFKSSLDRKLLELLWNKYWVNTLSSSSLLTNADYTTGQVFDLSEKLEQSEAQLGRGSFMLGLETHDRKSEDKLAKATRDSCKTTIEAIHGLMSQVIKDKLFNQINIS
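Detection – fluorescence polarization · System – HEK293T-derived human Csn5 enzyme · Controls – substrate-only high control, full reaction low control · Timing – 90 min, room temperature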
Rpn11 block: Rpn11 (PSMD14) deubiquitinase inhibitors, primary screen, biochemical, fluorescence polarization, uHTS; 26S proteasome non-ATPase regulatory subunit 14 (Homo sapiens), O00487; human 26S proteasome, Ub4-pepOG fluorescence polarization; 20S core pre-blocked with epoxomicin; inhibition, % at 20 µM; 360,000 tested, 0.59% active; AID 588493, 2011;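 active = inhibition at 20 µM, scaled to each plate's controls, above about 33%, limit read from the data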
Target sequence (O00487 whole entry, looked up): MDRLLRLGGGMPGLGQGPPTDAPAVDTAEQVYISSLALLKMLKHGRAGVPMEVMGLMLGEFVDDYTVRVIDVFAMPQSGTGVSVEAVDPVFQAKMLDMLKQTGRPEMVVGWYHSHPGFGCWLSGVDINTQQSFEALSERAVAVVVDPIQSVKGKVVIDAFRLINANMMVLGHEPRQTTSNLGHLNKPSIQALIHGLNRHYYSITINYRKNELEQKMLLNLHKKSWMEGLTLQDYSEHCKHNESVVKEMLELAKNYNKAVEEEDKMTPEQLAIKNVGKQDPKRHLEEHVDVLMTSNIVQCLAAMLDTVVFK
TPT1 inhibitor: Candida albicans TPT1 enzyme inhibitors, primary screen, biochemical, fluorescence polarization; inhibition, % at 5 µM; 300,000 tested, 0.81% active; tRNA 2'-phosphotransferase TPT1 (Candida albicans SC5314); recombinant caTPT1, FP RNA substrate dephosphorylation;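 active = inhibition above the mean of all tested compounds plus 3 SD, set per screening campaign, cut at about 24% in these data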;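 also: plate controls were DMSO alone for no effect and ferristatin control at 100 nM for full effect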
SENP1 inh: human SENP1 catalytic domain inhibitors, primary screen, biochemical, FRET, uHTS; Sentrin-specific protease 1 (Homo sapiens), Q9P0U3; recombinant SENP1 catalytic domain, CyPet-SUMO1-YPet FRET cleavage; inhibition, % at 10 µM; 360,000 tested, 0.21% active; AID 624204, 2012;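 active = inhibition at least 30% at 10 µM, raw YFP signal under a set limit, fluorescence ratio 0.5 to 1.5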;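 also: 0% = enzyme with DMSO and 100% = no enzyme wells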
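system = hSENP1 catalytic domain, recombinant | reagent = SFCypet-SUMO1-SFYpet substrate at 25 nM | doses = one dose per compound, 10 µM, 0.5% DMSO | incubation = enzyme reaction for 50 min at room temperature, dark | measured by = FRET, CFP and YFP emission | controls = no-enzyme low, enzyme-DMSO high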
* hit, by the source's call.

What do the screens show for `CCCCCCCCCCCCCCCCn1cc[n+](C)c1`?
HNF4A DNA FP: 24.3; CSN inh: 6.8; Rpn11 block: 97.2*; TPT1 inhibitor: -0.3; SENP1 inh: 0.8

How did COc1ccccc1N1CCN(C2=Nc3cccc4cccc2c34)CC1 do in these assays?
HNF4A DNA FP: 9.1; CSN inh: 6.5; Rpn11 block: 38.4; TPT1 inhibitor: 16.1; SENP1 inh: 94.6*

Results for CC[C@H](C)[C@H]1O[C@]2(CC[C@@H]1C)C[C@@H]1C[C@@H](CC=C(C)[C@@H](O[C@H]3C[C@H](OC)[C@@H](O[C@H]4C[C@H](OC)[C@@H](O)[C@H](C)O4)[C@H](C)O3)[C@@H](C)C=CC=C3CO[C@@H]4[C@H](O)C(C)=C[C@@H](C(=O)O1)[C@]34O)O2 ?
HNF4A DNA FP: 2.9; CSN inh: 6.9; Rpn11 block: 6.6; TPT1 inhibitor: -5.3; SENP1 inh: -28.5

How did O=C(NC(=S)Nc1ccccn1)c1cncc(Br)c1 do in these assays?
HNF4A DNA FP: 66.2*; CSN inh: 3.4; Rpn11 block: -8.2; TPT1 inhibitor: 3.4; SENP1 inh: 0.6

What do the screens show for `CCOC(=O)Cc1csc(NC(=O)c2csc(C)c2)n1`?
HNF4A DNA FP: -2.7; CSN inh: 2.6; Rpn11 block: 2.9; TPT1 inhibitor: -3.8; SENP1 inh: -2.5

Results for Cn1c(/C=C/c2ccc([N+](=O)[O-])o2)nc2ccccc2c1=O ?
HNF4A DNA FP: 59.5*; CSN inh: 28.5; TPT1 inhibitor: -39.8; SENP1 inh: 6.0

What do the screens show for `O=C(Cn1c(=O)n(Cc2ccco2)c(=O)c2c3c(sc21)CCCCC3)c1ccccc1`?
HNF4A DNA FP: -13.2; CSN inh: 37.8*; Rpn11 block: -6.3; TPT1 inhibitor: 6.8; SENP1 inh: -3.3

What do the screens show for `CCOC(=O)[C@H]1[C@H]2COc3ccccc3[C@@H]2N2C(=O)CN(Cc3ccc(C)cc3)C(=O)[C@@]12C`?
HNF4A DNA FP: -45.4; CSN inh: -12.7; Rpn11 block: -47.5; SENP1 inh: 33.8*

Results for CCCCCCc1cc2cc(C(=O)NCc3ccccc3)c(=N)oc2cc1O ?
HNF4A DNA FP: 81.3; CSN inh: 53.8*; TPT1 inhibitor: 22.2; SENP1 inh: -32.2

What do the screens show for `C=CCn1c(SCC(=O)c2c(C)[nH]c3ccccc23)nnc1-c1ccncc1`?
HNF4A DNA FP: 4.9; CSN inh: 36.1*; Rpn11 block: -6.9; TPT1 inhibitor: -8.2; SENP1 inh: -5.1

Results for CC1=CC(=C2C(=O)c3ccccc3C2=O)C=C(C)N1Cc1ccco1 ?
HNF4A DNA FP: 1.3; CSN inh: 5.9; Rpn11 block: -22.3; TPT1 inhibitor: 0.9; SENP1 inh: 37.2*

How did CC(=O)NS(=O)(=O)c1ccc(NC(=S)NC(=O)c2ccco2)cc1 do in these assays?
HNF4A DNA FP: 14.1; CSN inh: 93.3*; Rpn11 block: 9.9; TPT1 inhibitor: -4.5; SENP1 inh: 2.4

What do the screens show for `COc1ccc(CCNC(=O)COC(=O)c2cc(OC)c(OC)cc2OC)cc1OC`?
HNF4A DNA FP: 0.5; CSN inh: 8.4; Rpn11 block: 3.0; TPT1 inhibitor: -1.6; SENP1 inh: 1.7

Results for CC(NC(=O)c1ccc(S(=O)(=O)Nc2ccccc2Cl)cc1)c1ccncc1 (centres undefined) ?
HNF4A DNA FP: 3.5; CSN inh: 1.1; Rpn11 block: 0.6; SENP1 inh: 1.0

How did Clc1ccc(C2=Nc3cc(Cl)ccc3OC2)cc1 do in these assays?
HNF4A DNA FP: 68.0*; CSN inh: -9.2; Rpn11 block: -10.6; TPT1 inhibitor: 2.0; SENP1 inh: 1.6

How did c1ccc(CC2CCN(C3=Nc4cccc5cccc3c45)CC2)cc1 do in these assays?
HNF4A DNA FP: 10.4; CSN inh: 4.9; Rpn11 block: 38.7*; TPT1 inhibitor: 19.7; SENP1 inh: 59.5

What do the screens show for `NC(=S)N/N=C/c1coc2cc(Br)ccc2c1=O`?
HNF4A DNA FP: -2.8; CSN inh: 2.5; Rpn11 block: 41.5*; TPT1 inhibitor: -0.5; SENP1 inh: -7.5

What do the screens show for `O=C(NN1C(=O)C2C3c4ccccc4C(c4ccccc43)[C@@H]2C1=O)c1ccccc1` (some centres undefined)?
HNF4A DNA FP: 0.0; CSN inh: -14.0; Rpn11 block: -0.7; TPT1 inhibitor: 1.2; SENP1 inh: -1.9

Results for Cc1ccc(-c2nc(CN3CCCCC3)cc(CN3CCCCC3)c2O)cc1 ?
HNF4A DNA FP: 2.7; CSN inh: -4.1; Rpn11 block: 9.7; TPT1 inhibitor: -1.4; SENP1 inh: -2.4

What do the screens show for `COc1ccc(Oc2c(OC)cc(NCc3ccc(CN)cc3)c3ncccc23)cc1`?
HNF4A DNA FP: -40.2; CSN inh: 41.6*; Rpn11 block: 20.3; SENP1 inh: -31.7

Results for CCN1/C(=C/C=C/c2sc3ccccc3[n+]2CC)Sc2ccccc21 ?
HNF4A DNA FP: 94.0; CSN inh: 105.1; TPT1 inhibitor: -79.4; SENP1 inh: -15.4

How did CCOC(=O)[C@]12CCC=C1N(Cc1ccccc1)C(=O)[C@H](CC(=O)NCC13CC4CC(CC(C4)C1)C3)C2 do in these assays?
HNF4A DNA FP: 1.3; CSN inh: -2.1; SENP1 inh: -1.3

How did Cc1cn2c(N)c(C=C3C=C(Cl)C(=O)C(Cl)=C3)c(=O)nc2s1 do in these assays?
HNF4A DNA FP: 107.8*; CSN inh: 62.4; SENP1 inh: -28.1

What do the screens show for `c1ccc(-c2ccc(-c3ccccn3)s2)nc1`?
HNF4A DNA FP: 0.1; CSN inh: 2.9; Rpn11 block: -2.1; TPT1 inhibitor: 3.7; SENP1 inh: -94.3

How did O=C(Nc1ccc(F)cc1)N(Cc1ccco1)Cc1cc2cc3c(cc2[nH]c1=O)OCO3 do in these assays?
HNF4A DNA FP: 41.9*; CSN inh: -2.3; Rpn11 block: -11.1; TPT1 inhibitor: 0.0; SENP1 inh: 12.3

What do the screens show for `CC1(C)Cc2ccccc2C2CC(O)C(=O)N21` (centres undefined)?
HNF4A DNA FP: 35.4*; CSN inh: 1.0; Rpn11 block: 3.5; TPT1 inhibitor: 0.8; SENP1 inh: -39.2

How did CC(/C=C1\SC(=S)N(NC(=O)c2ccncc2)C1=O)=C\c1ccccc1 do in these assays?
HNF4A DNA FP: 1.3; CSN inh: 1.8; Rpn11 block: 4.6; TPT1 inhibitor: 0.4; SENP1 inh: 0.4

How did O=C(COc1ccc2c(c1)OCO2)Nc1ccccc1C(F)(F)F do in these assays?
HNF4A DNA FP: 1.9; CSN inh: 3.1; Rpn11 block: 1.1; TPT1 inhibitor: 0.4; SENP1 inh: 1.4

Results for CCSc1nnc(NC(=O)CSc2sc3c(O)cc(=O)[nH]c3c2C#N)s1 ?
HNF4A DNA FP: -33.0; CSN inh: 34.8; Rpn11 block: 58.6*; TPT1 inhibitor: 1.8; SENP1 inh: -18.5

How did COc1ccc(C)cc1NC(=O)c1cc(C2CC2)nc2c1c(C)nn2C1CCS(=O)(=O)C1 (centres undefined) do in these assays?
HNF4A DNA FP: -2.0; CSN inh: -3.5; Rpn11 block: -4.4; SENP1 inh: 2.4

Screening data as filed in PubChem.
